In ChEMBL document CHEMBL4007489, “First Bispecific Inhibitors of the Epidermal Growth Factor Receptor Kinase and the NF-κB Activity As Novel Anticancer Agents” (J Med Chem, 2017):
Each block holds one compound with its values, some of them ahead of it. Active and inactive are the calls of the source. No cut-off for these calls is given here.

Experiments:
Homo sapiens [1] = species: Homo sapiens; assay: Inhibition of TNFalpha-stimulated NF-kappaB (unknown origin) expressed in human U937 cells at 1 to 5 uM incubated for 3 hrs followed by TNFalpha stimulation measured after 2.5 hrs by luciferase reporter gene assay; format: cell-based
[2] = target: Protein kinase C iota type (Homo sapiens) (UniProt P41743); assay: Inhibition of TNFalpha-stimulated PKCI in human U937 cells assessed as residual activity at 10 uM in presence of ATP relative to control; format: cell-based
[3] = target: T1, Epidermal growth factor receptor (Homo sapiens, UniProt P00533); assay: biochemical; format: cell-based
cells = format: cell-based; conditions: Homo sapiens, U-937
[4] = target: Inhibitor of nuclear factor kappa-B kinase subunit alpha (Homo sapiens) (UniProt O15111); assay: Inhibition of TNFalpha-stimulated IKKalpha in human U937 cells assessed as residual activity at 10 uM in presence of ATP relative to control; format: cell-based
[5] = target: Inhibitor of nuclear factor kappa-B kinase subunit beta (Homo sapiens) (UniProt O14920); assay: Inhibition of TNFalpha-stimulated IKKbeta in human U937 cells assessed as residual activity at 10 uM in presence of ATP relative to control; format: cell-based
[6] = target: Protein kinase C zeta type (Homo sapiens) (UniProt Q05513); assay: Inhibition of TNFalpha-stimulated PKCzeta in human U937 cells assessed as residual activity at 10 uM in presence of ATP relative to control; format: cell-based
[7] = target: T2, Receptor-interacting serine/threonine-protein kinase 2 (Homo sapiens, UniProt O43353); assay: Inhibition of TNFalpha-stimulated RIPK2 in human U937 cells assessed as residual activity at 10 uM in presence of ATP relative to control; format: cell-based
[8] = target: Mitogen-activated protein kinase 14 (Homo sapiens) (UniProt Q16539); assay: Inhibition of TNFalpha-stimulated SAPK2a in human U937 cells assessed as residual activity at 10 uM in presence of ATP relative to control; format: cell-based
[9] = target: Mitogen-activated protein kinase kinase kinase 7 (Homo sapiens) (UniProt O43318); assay: Inhibition of TNFalpha-stimulated TAK1 in human U937 cells assessed as residual activity at 10 uM in presence of ATP relative to control; format: cell-based
[10] = target: Serine/threonine-protein kinase TBK1 (Homo sapiens) (UniProt Q9UHD2); assay: Inhibition of TNFalpha-stimulated TBK1 in human U937 cells assessed as residual activity at 10 uM in presence of ATP relative to control; format: cell-based
[11] = target: T2, Receptor-interacting serine/threonine-protein kinase 2; assay: Inhibition of TNFalpha-stimulated RIPK2 in human U937 cells in presence of 5 uM ATP; format: cell-based
MDA-MB-231 = assay: cells; format: functional; conditions: Homo sapiens, MDA-MB-231, 48 h
Homo sapiens [12] = species: Homo sapiens; conditions: at 10 µM;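 note: luciferase reporter readout of NF-kappaB activity in human U937 cells, compound added 3 h before TNFalpha stimulation, signal read 2.5 h after stimulation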
[13] = target: T1, Epidermal growth factor receptor; conditions: at 150 nM
[14] = target: Transcription factor p65 (Homo sapiens) (UniProt Q04206); assay: Inhibition of IL-1beta-stimulated nuclear translocation of GFP-tagged NF-kappaB-p65 (unknown origin) expressed in CHO cells preincubated with IL-1beta for 30 mins followed by compound addition by fluorescence assay; format: cell-based
How it was run: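 A GFP-NF-κB-p65 fusion was used; cells were stimulated for 30 min with 25 ng/mL IL-1β. Translocation of the fusion protein from cytoplasm to nucleus was imaged, and the system automatically quantified the ratio of cytoplasmic to nuclear fluorescence per well.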

[15] = target: T3, Proteasome Macropain subunit MB1 (Homo sapiens) (UniProt P28074); assay: Inhibition of chymotrypsin like activity of 26S proteasome derived from human MDA-MB-231 cells at 1 uM
T3 sequence (whole entry): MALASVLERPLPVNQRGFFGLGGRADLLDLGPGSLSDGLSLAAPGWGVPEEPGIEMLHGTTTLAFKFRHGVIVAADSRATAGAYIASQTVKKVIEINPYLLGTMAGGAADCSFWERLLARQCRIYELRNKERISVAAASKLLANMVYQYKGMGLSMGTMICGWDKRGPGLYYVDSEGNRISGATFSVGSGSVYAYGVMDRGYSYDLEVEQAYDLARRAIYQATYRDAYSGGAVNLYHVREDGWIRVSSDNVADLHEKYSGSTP
How it was run: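 Total protein extract from MDA-MB-231 cells served as the source of 26S proteasome. Trypsin-like, chymotrypsin-like and caspase-like activities were each measured with a specific fluorigenic peptide substrate.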

[16] = target: T4, Proteasome component C5 (Homo sapiens) (UniProt P20618); conditions: 1 uM
T4 sequence (whole entry): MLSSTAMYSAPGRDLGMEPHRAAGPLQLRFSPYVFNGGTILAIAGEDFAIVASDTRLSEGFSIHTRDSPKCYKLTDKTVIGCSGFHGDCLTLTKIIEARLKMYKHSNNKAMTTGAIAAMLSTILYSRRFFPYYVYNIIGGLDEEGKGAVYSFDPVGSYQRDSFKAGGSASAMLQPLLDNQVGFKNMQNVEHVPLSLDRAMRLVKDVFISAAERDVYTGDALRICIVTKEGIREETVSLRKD

[17] = target: Proteasome Macropain subunit (Homo sapiens) (UniProt P49721); conditions: 1 uM

T2 sequence (O43353 whole entry): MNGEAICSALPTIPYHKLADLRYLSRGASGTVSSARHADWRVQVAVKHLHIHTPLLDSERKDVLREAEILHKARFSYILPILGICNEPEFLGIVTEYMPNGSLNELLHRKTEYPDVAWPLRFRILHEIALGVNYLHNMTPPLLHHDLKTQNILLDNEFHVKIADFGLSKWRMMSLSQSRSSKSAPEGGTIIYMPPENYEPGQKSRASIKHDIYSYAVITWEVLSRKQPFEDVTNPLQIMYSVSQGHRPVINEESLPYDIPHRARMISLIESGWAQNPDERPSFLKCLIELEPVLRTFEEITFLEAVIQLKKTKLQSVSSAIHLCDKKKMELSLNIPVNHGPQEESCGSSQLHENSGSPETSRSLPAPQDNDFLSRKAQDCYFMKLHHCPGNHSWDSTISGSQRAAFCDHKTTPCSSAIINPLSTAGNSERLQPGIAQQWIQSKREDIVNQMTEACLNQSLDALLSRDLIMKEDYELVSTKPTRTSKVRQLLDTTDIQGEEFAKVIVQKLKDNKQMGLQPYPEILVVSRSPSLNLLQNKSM
T1 sequence (P00533 whole entry): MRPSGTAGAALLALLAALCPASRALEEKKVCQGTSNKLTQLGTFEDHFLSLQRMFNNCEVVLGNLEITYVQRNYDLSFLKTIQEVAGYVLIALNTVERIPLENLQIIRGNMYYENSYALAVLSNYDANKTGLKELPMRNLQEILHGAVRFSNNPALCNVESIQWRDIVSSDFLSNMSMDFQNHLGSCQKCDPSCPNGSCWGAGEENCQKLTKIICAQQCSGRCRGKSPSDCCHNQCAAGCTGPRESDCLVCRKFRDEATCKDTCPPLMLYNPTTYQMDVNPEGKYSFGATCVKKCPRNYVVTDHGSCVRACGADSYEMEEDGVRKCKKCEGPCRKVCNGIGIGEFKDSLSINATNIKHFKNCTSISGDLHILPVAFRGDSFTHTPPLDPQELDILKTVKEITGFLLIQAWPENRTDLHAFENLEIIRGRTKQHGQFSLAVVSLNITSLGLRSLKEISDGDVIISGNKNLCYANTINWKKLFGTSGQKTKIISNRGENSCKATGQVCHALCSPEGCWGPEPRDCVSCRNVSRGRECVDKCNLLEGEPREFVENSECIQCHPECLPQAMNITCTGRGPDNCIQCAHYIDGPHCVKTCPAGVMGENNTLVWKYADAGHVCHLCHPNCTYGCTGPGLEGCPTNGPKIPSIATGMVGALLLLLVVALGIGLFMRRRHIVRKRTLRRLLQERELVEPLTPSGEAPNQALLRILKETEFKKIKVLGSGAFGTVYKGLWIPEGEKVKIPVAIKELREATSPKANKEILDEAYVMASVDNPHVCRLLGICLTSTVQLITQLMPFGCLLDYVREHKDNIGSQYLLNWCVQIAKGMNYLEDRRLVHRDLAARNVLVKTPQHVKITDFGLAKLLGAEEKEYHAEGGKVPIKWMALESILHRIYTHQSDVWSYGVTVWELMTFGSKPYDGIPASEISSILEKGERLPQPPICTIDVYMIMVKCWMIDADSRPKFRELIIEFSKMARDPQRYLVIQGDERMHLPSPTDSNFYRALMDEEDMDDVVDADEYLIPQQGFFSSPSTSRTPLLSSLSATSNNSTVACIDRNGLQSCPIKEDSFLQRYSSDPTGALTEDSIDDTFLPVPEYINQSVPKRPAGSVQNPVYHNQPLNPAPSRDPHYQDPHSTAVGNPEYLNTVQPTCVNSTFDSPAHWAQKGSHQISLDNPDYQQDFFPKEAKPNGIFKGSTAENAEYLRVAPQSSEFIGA
Transcription factor p65 (Homo sapiens), sequence (Q04206 whole entry, the tested form may be a part): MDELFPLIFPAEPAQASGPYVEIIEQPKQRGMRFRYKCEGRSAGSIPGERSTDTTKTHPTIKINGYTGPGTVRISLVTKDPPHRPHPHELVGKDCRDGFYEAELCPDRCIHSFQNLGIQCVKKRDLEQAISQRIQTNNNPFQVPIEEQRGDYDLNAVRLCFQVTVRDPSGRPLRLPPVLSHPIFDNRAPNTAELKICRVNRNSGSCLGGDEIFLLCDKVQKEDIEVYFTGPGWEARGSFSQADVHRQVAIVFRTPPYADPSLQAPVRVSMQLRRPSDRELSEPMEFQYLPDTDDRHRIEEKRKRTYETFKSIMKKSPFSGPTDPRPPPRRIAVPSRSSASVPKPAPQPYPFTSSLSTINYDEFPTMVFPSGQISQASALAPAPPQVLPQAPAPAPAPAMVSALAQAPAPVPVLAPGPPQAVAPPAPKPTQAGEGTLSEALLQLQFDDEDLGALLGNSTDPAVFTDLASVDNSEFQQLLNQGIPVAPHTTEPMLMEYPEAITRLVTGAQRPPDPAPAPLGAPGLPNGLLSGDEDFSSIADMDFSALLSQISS
Mitogen-activated protein kinase kinase kinase 7 (Homo sapiens), sequence (O43318 whole entry): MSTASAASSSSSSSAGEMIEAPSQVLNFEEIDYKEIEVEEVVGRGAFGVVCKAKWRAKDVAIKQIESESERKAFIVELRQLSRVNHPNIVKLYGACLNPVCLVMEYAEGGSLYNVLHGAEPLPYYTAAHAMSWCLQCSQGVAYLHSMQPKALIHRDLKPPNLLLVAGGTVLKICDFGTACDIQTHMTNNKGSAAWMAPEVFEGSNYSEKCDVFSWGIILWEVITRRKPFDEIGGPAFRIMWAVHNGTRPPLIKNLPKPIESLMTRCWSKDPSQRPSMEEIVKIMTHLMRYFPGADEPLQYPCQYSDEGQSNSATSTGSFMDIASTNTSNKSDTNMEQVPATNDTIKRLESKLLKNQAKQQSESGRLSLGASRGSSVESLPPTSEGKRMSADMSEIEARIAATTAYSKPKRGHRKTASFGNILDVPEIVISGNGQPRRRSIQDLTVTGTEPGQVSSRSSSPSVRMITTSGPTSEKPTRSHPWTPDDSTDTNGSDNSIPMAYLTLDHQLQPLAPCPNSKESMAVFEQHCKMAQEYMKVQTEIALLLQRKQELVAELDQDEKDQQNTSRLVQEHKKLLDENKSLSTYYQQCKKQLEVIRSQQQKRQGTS
Serine/threonine-protein kinase TBK1 (Homo sapiens), sequence (Q9UHD2 whole entry): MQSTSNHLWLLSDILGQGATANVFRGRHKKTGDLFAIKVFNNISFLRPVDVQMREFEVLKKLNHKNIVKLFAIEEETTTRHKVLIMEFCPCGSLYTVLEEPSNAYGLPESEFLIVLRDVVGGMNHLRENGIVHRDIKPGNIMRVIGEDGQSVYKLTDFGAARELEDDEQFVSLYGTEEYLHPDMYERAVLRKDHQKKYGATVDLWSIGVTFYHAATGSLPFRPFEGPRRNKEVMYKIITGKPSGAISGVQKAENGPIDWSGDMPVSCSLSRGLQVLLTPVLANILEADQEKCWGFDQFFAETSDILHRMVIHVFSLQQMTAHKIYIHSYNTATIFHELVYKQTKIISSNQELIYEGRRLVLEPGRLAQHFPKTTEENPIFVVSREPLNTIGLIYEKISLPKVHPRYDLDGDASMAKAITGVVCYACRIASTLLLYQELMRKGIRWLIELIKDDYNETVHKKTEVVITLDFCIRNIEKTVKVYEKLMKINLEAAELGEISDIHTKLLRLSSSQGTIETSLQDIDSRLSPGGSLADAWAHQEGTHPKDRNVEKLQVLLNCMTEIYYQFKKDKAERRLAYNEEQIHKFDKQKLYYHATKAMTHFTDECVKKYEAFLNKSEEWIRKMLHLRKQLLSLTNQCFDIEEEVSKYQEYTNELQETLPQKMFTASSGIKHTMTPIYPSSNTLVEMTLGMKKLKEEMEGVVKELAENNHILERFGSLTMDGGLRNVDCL
Protein kinase C iota type (Homo sapiens), sequence (P41743 whole entry): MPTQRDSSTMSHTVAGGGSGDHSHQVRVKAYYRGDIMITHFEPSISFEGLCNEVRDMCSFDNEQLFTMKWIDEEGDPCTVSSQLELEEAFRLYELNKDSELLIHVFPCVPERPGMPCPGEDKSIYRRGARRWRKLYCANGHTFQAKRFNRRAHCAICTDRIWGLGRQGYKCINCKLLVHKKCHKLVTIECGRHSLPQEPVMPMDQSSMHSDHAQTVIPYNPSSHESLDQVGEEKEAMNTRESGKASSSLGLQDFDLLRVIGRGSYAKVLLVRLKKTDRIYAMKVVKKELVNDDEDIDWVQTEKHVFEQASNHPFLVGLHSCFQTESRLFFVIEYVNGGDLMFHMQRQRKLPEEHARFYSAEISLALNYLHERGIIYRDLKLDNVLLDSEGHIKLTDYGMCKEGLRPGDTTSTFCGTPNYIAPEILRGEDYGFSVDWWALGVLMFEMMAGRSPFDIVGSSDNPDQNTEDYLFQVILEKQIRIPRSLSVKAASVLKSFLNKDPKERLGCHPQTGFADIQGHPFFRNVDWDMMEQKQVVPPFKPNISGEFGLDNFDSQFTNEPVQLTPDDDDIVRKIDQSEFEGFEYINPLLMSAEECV
Inhibitor of nuclear factor kappa-B kinase subunit alpha (Homo sapiens), sequence (O15111 whole entry): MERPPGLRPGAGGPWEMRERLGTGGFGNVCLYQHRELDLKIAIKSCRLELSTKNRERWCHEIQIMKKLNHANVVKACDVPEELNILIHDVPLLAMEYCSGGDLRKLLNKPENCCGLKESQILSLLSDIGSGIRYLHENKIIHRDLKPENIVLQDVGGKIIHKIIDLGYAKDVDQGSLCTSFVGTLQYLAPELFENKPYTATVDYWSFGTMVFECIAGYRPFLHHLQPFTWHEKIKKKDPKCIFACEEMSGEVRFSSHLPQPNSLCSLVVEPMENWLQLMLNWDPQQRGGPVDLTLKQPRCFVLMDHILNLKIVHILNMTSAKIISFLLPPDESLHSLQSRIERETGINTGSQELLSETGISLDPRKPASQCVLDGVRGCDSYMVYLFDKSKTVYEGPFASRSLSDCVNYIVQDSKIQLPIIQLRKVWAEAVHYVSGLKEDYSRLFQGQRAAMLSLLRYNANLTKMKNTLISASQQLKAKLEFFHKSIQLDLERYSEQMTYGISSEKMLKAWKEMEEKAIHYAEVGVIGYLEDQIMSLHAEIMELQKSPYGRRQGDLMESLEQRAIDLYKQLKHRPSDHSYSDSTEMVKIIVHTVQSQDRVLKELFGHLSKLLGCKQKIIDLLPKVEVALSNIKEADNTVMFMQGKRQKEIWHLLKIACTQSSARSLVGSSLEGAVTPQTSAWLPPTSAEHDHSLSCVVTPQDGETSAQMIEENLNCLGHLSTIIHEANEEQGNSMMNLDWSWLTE

SMILES: O=C1NC(=O)/C(=C/c2cccc(C(F)(F)F)c2)S1
inhibition (Homo sapiens [1]): inactive

Activity [2]: 106%
IC50 [3]: 0.0172 µM
IC50 (cells): 4.1 µM
Activity [4]: 117%
Activity [5]: 100%
Activity [6]: 92%
Activity [7]: 54%
Activity [8]: 78%
Activity [9]: 106%
Activity [10]: 92%
IC50 [11]: > 10 µM
GI50 (MDA-MB-231): 9.5 µM
inhibition [13]: 86.1%
SMILES: S=C(NCc1ccccc1)Nc1ccc2ncnc(Nc3cccc(Br)c3)c2c1
inhibition (Homo sapiens [12]): 97%

inhibition [14]: Dose-dependent effect
inhibition [15]: Active
inhibition [16]: Active
inhibition [17]: Active
SMILES: CC(C)C[C@H](NC(=O)[C@H](Cc1ccccc1)NC(=O)c1cnccn1)B(O)O
